According to PMC5598375 (Toxicology Reports, 2014):
Marks after values point to notes of the source that are not given here.

What was measured:
[1] = tested on: 48 h-larvae mwh +/+ flr^3; assay: Wing spot test; assay type: in vivo, Drosophila melanogaster; settings: for Small single spots (1–2 cells), statistical diagnosis / Total spots, statistical diagnosis: m = 2; for Small single spots (1–2 cells), statistical diagnosis / Total spots, statistical diagnosis / Large single spots (>cells), statistical diagnosis / Twin spots, statistical diagnosis: vs control; for Large single spots (>cells), statistical diagnosis / Twin spots, statistical diagnosis: m = 5
Summary of the method: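 Crosses: mwh/mwh females × flr3/TM3,Bds males mated 2 h, eggs laid over 2 h. 48 h larvae were collected on 20% sucrose, washed in 24 ± 1 °C water, held 24 h in the dark on filter paper with PP-IX (0–69 mM in 5% sucrose), then fed CrO3 (0.025–2.5 mM) in instant medium, in triplicate. Non-Ser wings were scored at 40× for small (1–2 cells), large and twin spots. Frei–Würgler one-sided test, α=β=0.05, m multiplication factor.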

[2] = tested on: 48 h-old mwh+/+flr^3 larvae; assay: Toxicity test; assay type: in vivo, Drosophila melanogaster; settings: for % of non-viable larvae / No. of viable larvae ± SEM: 500 larvae

[O]=[Cr](=[O])=[O] [CrO3, chromium trioxide]
Large single spots (>cells) per wing ([1]; CrO3 0.025 mM, 120 wings): 0.04 spots per wing
Large single spots (>cells), number of spots ([1]; CrO3 0.025 mM, 120 wings): 5
Small single spots (1–2 cells) per wing ([1]; CrO3 0.025 mM, 120 wings): 0.26 spots per wing
Small single spots (1–2 cells), number of spots ([1]; CrO3 0.025 mM, 120 wings): 31
Total spots per wing ([1]; CrO3 0.025 mM, 120 wings): 0.33 spots per wing
Total spots, number of spots ([1]; CrO3 0.025 mM, 120 wings): 40
Twin spots per wing ([1]; CrO3 0.025 mM, 120 wings): 0.03 spots per wing
Twin spots, number of spots ([1]; CrO3 0.025 mM, 120 wings): 4
Small single spots (1–2 cells), statistical diagnosis ([1]; CrO3 0.025 mM): −
Total spots, statistical diagnosis ([1]; CrO3 0.025 mM): −
Large single spots (>cells), statistical diagnosis ([1]; CrO3 0.025 mM): −
Statistical significance of spot induction vs control ([1]; CrO3 0.25 mM and higher, all kinds of spots): Statistical significant differences were found for all kinds of spots
Large single spots (>cells) per wing ([1]; CrO3 0.25 mM, 150 wings): 0.11 spots per wing
Large single spots (>cells), number of spots ([1]; CrO3 0.25 mM, 150 wings): 16
Small single spots (1–2 cells) per wing ([1]; CrO3 0.25 mM, 150 wings): 0.43 spots per wing
Small single spots (1–2 cells), number of spots ([1]; CrO3 0.25 mM, 150 wings): 64
Total spots per wing ([1]; CrO3 0.25 mM, 150 wings): 0.59 spots per wing
Total spots, number of spots ([1]; CrO3 0.25 mM, 150 wings): 88
Twin spots per wing ([1]; CrO3 0.25 mM, 150 wings): 0.05 spots per wing
Twin spots, number of spots ([1]; CrO3 0.25 mM, 150 wings): 8
Small single spots (1–2 cells), statistical diagnosis ([1]; CrO3 0.25 mM): +
Total spots, statistical diagnosis ([1]; CrO3 0.25 mM): +
Large single spots (>cells), statistical diagnosis ([1]; CrO3 0.25 mM): −
Twin spots, statistical diagnosis ([1]; CrO3 0.25 mM): +
Large single spots (>cells) per wing ([1]; CrO3 1.25 mM, 118 wings): 0.36 spots per wing
Large single spots (>cells), number of spots ([1]; CrO3 1.25 mM, 118 wings): 42
Small single spots (1–2 cells) per wing ([1]; CrO3 1.25 mM, 118 wings): 0.63 spots per wing
Small single spots (1–2 cells), number of spots ([1]; CrO3 1.25 mM, 118 wings): 74
Total spots per wing ([1]; CrO3 1.25 mM, 118 wings): 1.12 spots per wing
Total spots, number of spots ([1]; CrO3 1.25 mM, 118 wings): 132
Twin spots per wing ([1]; CrO3 1.25 mM, 118 wings): 0.14 spots per wing
Twin spots, number of spots ([1]; CrO3 1.25 mM, 118 wings): 16
Small single spots (1–2 cells), statistical diagnosis ([1]; CrO3 1.25 mM): +
Total spots, statistical diagnosis ([1]; CrO3 1.25 mM): +
Large single spots (>cells), statistical diagnosis ([1]; CrO3 1.25 mM): +
Twin spots, statistical diagnosis ([1]; CrO3 1.25 mM): +
Large single spots (>cells) per wing ([1]; CrO3 2.0 mM, 80 wings): 0.52 spots per wing
Large single spots (>cells), number of spots ([1]; CrO3 2.0 mM, 80 wings): 42
Small single spots (1–2 cells) per wing ([1]; CrO3 2.0 mM, 80 wings): 0.81 spots per wing
Small single spots (1–2 cells), number of spots ([1]; CrO3 2.0 mM, 80 wings): 65
Total spots per wing ([1]; CrO3 2.0 mM, 80 wings): 1.79 spots per wing
Total spots, number of spots ([1]; CrO3 2.0 mM, 80 wings): 143
Twin spots per wing ([1]; CrO3 2.0 mM, 80 wings): 0.45 spots per wing
Twin spots, number of spots ([1]; CrO3 2.0 mM, 80 wings): 36
Small single spots (1–2 cells), statistical diagnosis ([1]; CrO3 2.0 mM): +
Total spots, statistical diagnosis ([1]; CrO3 2.0 mM): +
Large single spots (>cells), statistical diagnosis ([1]; CrO3 2.0 mM): +
Twin spots, statistical diagnosis ([1]; CrO3 2.0 mM): +
Large single spots (>cells) per wing ([1]; CrO3 2.5 mM, 120 wings): 1.97 spots per wing
Large single spots (>cells), number of spots ([1]; CrO3 2.5 mM, 120 wings): 236
Small single spots (1–2 cells) per wing ([1]; CrO3 2.5 mM, 120 wings): 2.87 spots per wing
Small single spots (1–2 cells), number of spots ([1]; CrO3 2.5 mM, 120 wings): 344
Total spots per wing ([1]; CrO3 2.5 mM, 120 wings): 6.95 spots per wing
Total spots, number of spots ([1]; CrO3 2.5 mM, 120 wings): 834
Twin spots per wing ([1]; CrO3 2.5 mM, 120 wings): 2.11 spots per wing
Twin spots, number of spots ([1]; CrO3 2.5 mM, 120 wings): 254
Small single spots (1–2 cells), statistical diagnosis ([1]; CrO3 2.5 mM): +
Total spots, statistical diagnosis ([1]; CrO3 2.5 mM): +
Large single spots (>cells), statistical diagnosis ([1]; CrO3 2.5 mM): +
Twin spots, statistical diagnosis ([1]; CrO3 2.5 mM): +
Frequency of mutation relative to the control group ([1]; higher CrO3 concentration (2.5 mM)): 20 times
% of non-viable larvae ([2]; CrO3 0.25 mM): 10%
No. of viable larvae ± SEM ([2]; CrO3 0.25 mM): 448 ± 0.3
No. of viable larvae ± SEM ([2]; CrO3 2.0 mM): 325 ± 2.8
% of non-viable larvae ([2]; CrO3 2.0 mM, significant to p < 0.05 compared with control): 35 ^* %
Mortality ([2]; CrO3 2.5 mM): 61%
Reduction of viability over the control ([2]; CrO3 2.5 mM): 45%
No. of viable larvae ± SEM ([2]; CrO3 2.5 mM): 194 ± 0.8
% of non-viable larvae ([2]; CrO3 2.5 mM, significant to p < 0.05 compared with control): 61 ^* %
Toxicity compared to the control ([2]; CrO3 2 and 2.5 mM): toxic
